Source: ChEMBL document CHEMBL4359895, “Discovery and biological evaluation of darolutamide derivatives as inhibitors and down-regulators of wild-type AR and the mutants” (Eur J Med Chem, 2019)
Values after ≈ are worked out from the molar mass of the structure shown. Active and inactive are the calls of the source. No cut-off for these calls is given here.

Assays:
LNCaP [1] = test: Antiproliferative activity against human LNCAP expressing AR assessed as reduction in cell viability incubated for 6 days by CCK-8 assay; type: functional, cell-based; conditions: 144 h
In short: (§1)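 Cell proliferation assay run on LNCaP/AR, VCaP, 22Rv1, PC-3 and L-02 cells, with PC-3 and L-02 serving as AR-independent toxicity controls. IC50 fitted in GraphPad Prism 5 as the mean of at least two experiments, each in duplicate. Deviations under 35%.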

CWR22R = test: Antiproliferative activity against human 22Rv1 expressing AR assessed as reduction in cell viability incubated for 6 days by CCK-8 assay; type: functional, cell-based; conditions: 22Rv1, 144 h; in short: as §1
PC-3 = test: Cytotoxicity against human PC3 assessed as reduction in cell viability incubated for 6 days by CCK-8 assay; type: cell-based; conditions: PC-3, 144 h; in short: as §1
VCaP [2] = test: Antiproliferative activity against human VCaP expressing AR assessed as reduction in cell viability at 30 uM incubated for 6 days by CCK-8 assay relative to control; conditions: 144 h, read-out: INH
[3] = molecular target: Bromodomain-containing protein 4 (Homo sapiens) (UniProt O60885); test: Inhibition of BRD4 (unknown origin) by alpha-screen assay
VCaP [4] = test: Antitumor activity against castration-resistant human VCaP cells xenografted in BALB/c mouse assessed as tumor growth inhibition at 30 mg/kg, po administered for 40 days; type: functional; conditions: 960 h, read-out: TGI
In short: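 Castration-resistant VCaP xenografts grown in male BALB/c nude mice. Animals dosed once daily for 40 days alongside a vehicle group. Tumor volume tracked over time, with tumor weights taken at end. Reported as tumor growth inhibition, mean ± SEM, N = 8-9 per group.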

VCaP [5] = test: Antiproliferative activity against human VCaP expressing AR assessed as reduction in cell viability incubated for 6 days by CCK-8 assay; type: functional, cell-based; conditions: 144 h; in short: as §1
[6] = molecular target: T1, Androgen receptor (Homo sapiens) (UniProt P10275); test: Inhibition of AR in human HEK293 cells assessed as decrease in receptor transactivation at 10 uM incubated for 24 hrs by dual luciferase reporter gene assay; type: cell-based
T1 sequence (whole entry): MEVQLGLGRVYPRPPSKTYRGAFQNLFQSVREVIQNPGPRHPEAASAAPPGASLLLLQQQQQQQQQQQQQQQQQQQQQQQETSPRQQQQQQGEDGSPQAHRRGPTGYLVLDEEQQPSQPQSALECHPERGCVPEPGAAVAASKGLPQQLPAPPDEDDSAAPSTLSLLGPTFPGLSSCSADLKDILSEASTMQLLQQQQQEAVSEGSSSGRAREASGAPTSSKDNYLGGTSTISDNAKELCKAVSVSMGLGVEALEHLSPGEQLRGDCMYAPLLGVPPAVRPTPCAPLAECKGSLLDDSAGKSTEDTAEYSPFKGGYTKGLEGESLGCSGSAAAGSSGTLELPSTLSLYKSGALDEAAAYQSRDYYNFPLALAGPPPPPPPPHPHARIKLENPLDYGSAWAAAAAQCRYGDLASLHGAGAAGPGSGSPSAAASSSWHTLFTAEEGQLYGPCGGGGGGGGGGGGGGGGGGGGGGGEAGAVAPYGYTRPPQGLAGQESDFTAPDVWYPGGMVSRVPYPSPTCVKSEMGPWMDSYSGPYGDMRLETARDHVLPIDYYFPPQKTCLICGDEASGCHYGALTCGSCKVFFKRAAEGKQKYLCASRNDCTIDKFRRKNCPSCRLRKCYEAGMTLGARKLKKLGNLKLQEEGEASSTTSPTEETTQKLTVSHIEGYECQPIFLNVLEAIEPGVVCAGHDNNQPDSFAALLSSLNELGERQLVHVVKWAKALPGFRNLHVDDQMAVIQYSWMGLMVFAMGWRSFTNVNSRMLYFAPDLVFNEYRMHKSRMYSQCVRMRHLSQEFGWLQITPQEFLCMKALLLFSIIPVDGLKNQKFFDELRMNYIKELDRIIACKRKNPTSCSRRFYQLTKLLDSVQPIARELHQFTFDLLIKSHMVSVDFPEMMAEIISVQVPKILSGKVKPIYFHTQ
In short: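 HEK 293 cells transiently co-transfected with wt-AR expression vector and an androgen-responsive luciferase reporter construct. Cells given 2 nM testosterone plus 10 µM test compound (final concentrations). Read-out by luciferase, mean ± SD, n = 3.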

L02 = test: Cytotoxicity against human L02 assessed as reduction in cell viability incubated for 6 days by CCK-8 assay; type: cell-based; conditions: L02, 144 h; in short: as §1
LNCaP [7] = test: Inhibition of AR protein expression in human LNCAP cells at 20 uM incubated for 24 hrs by Western blot analysis; type: functional, cell-based
In short: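 LNCaP cells treated with 20 µM compound or DMSO for 24 h. AR-full protein detected by western blot with tubulin as loading control, then quantified by ImageJ grayscale analysis.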

[8] = Solubility of compound in PBS incubated for 24 hrs by HPLC analysis; type: physicochemical
In short: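 Solubility determined in PBS at 25 ℃ by the saturation shake-flask method. Quantified against calibration curves.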

[9] = Stability of compound in nutrient medium with fetal bovine serum and antibiotic incubated for 6 days by HPLC analysis; conditions: 144 h

| Compound | IC50 (LNCaP [1]) | IC50 (CWR22R) | IC50 (PC-3) | inhibition at 30 µM (VCaP [2]) | inhibition [3] | inhibition in vivo at 30 mg/kg (VCaP [4]) | IC50 (VCaP [5]) | inhibition [6] | IC50 (L02) | inhibition (LNCaP [7]) | solubility at 24 h [8] | Stability [9] |
| --- | --- | --- | --- | --- | --- | --- | --- | --- | --- | --- | --- | --- |
| CNC(=O)c1ccc(N2C(=S)N(c3ccc(C#N)c(C(F)(F)F)c3)C(=O)C2(C)C)cc1F [ENZALUTAMIDE] | 0.19 µM | > 30 µM | > 30 µM | 50% | inactive | 43% |  |  |  |  |  |  |
| CC(O)c1cccc(C(=O)N[C@@H](C)Cn2ccc(-c3ccc(C#N)c(Cl)c3)n2)c1 (stereo not given in full) | 2.28 µM | 20.1 µM | > 30 µM |  |  |  | 0.9 µM | Active |  |  |  |  |
| CC(O)c1cc(C(=O)N[C@@H](C)Cn2ccc(-c3ccc(C#N)c(Cl)c3)n2)n[nH]1 (stereo not given in full) [DAROLUTAMIDE] | 1.65 µM | > 30 µM | > 30 µM |  | inactive |  |  |  | > 30 µM |  |  |  |
| C[C@H](Cn1ccc(-c2ccc(C#N)c(Cl)c2)n1)Nc1ncnc2nc[nH]c12 | 0.85 µM | 10.6 µM | 1.56 µM |  |  |  | 2 µM |  |  |  |  |  |
| CC(=O)c1cc(C(=O)N[C@@H](C)Cn2ccc(-c3cc(F)c(C#N)c(Cl)c3)n2)n[nH]1 | 1.1 µM | > 30 µM | > 30 µM |  |  |  |  |  | 27.7 µM |  |  |  |
| C[C@@H](Cn1ccc(-c2ccc(C#N)c(Cl)c2)n1)NC(=O)c1cccc(OCC(O)CO)c1 (stereo not given in full) | 0.74 µM | > 30 µM | > 30 µM |  |  |  | 0.59 µM |  | > 30 µM |  |  |  |
| CC(O)c1ccc(C(=O)N[C@@H](C)Cn2ccc(-c3ccc(C#N)c(Cl)c3)n2)cc1 (stereo not given in full) | 3.69 µM | 9.05 µM | > 30 µM |  |  |  | 0.91 µM |  | > 30 µM |  |  |  |
| C[C@@H](Cn1ccc(-c2ccc(C#N)c(Cl)c2)n1)Nc1ccc2cccnc2c1 | 2.66 µM | 5.82 µM | 11.2 µM |  |  |  | 3.22 µM |  |  |  |  |  |
| C[C@@H](Cn1ccc(-c2ccc(C#N)c(Cl)c2)n1)Nc1nccc2ccccc12 | 2.1 µM | 3.57 µM | > 30 µM |  |  |  | 1.47 µM |  |  |  |  |  |
| C[C@@H](Cn1ccc(-c2ccc(C#N)c(Cl)c2)n1)NC(=O)c1cc[nH]n1 | 1 µM | > 30 µM | 18.7 µM |  |  |  |  |  | > 30 µM |  |  |  |
| C[C@@H](Cn1ccc(-c2ccc(C#N)c(Cl)c2)n1)Nc1ncnc2ccccc12 | 0.51 µM | 4.36 µM | > 30 µM |  |  |  | 1.31 µM | Active | 13 µM | Active |  |  |
| CC(Cn1ccc(-c2ccc(C#N)c(Cl)c2)n1)C(=O)Nc1cccc(C(C)O)c1 (racemic) | 4.15 µM |  | > 30 µM |  |  |  | > 30 µM | Active |  |  |  |  |
| C[C@@H](Cn1ccc(-c2ccc(C#N)c(Cl)c2)n1)Nc1ccccc1 | 0.71 µM | > 30 µM | 3.21 µM |  |  |  | > 30 µM |  | 29.4 µM |  |  |  |
| Cc1ccnc(N[C@@H](C)Cn2ccc(-c3ccc(C#N)c(Cl)c3)n2)n1 | 1.33 µM | 4.76 µM | > 30 µM |  |  |  | 0.85 µM |  | > 30 µM |  |  |  |
| C[C@@H](Cn1ccc(-c2ccc(C#N)c(Cl)c2)n1)Nc1ccc2ccccc2c1 | 7.7 µM | 4.61 µM |  |  |  |  | 4.61 µM |  | 26.8 µM |  |  |  |
| C[C@@H](Cn1ccc(-c2ccc(C#N)c(Cl)c2)n1)Nc1cccnc1 | 0.43 µM | 21.6 µM | > 30 µM |  |  |  | > 30 µM | Active | > 30 µM |  |  |  |
| CC(=O)c1ccc(C(=O)N[C@@H](C)Cn2ccc(-c3ccc(C#N)c(Cl)c3)n2)cc1 | 3.6 µM |  | > 30 µM |  |  |  | 1.4 µM |  | 15.3 µM |  |  |  |
| C[C@@H](Cn1ccc(-c2ccc(C#N)c(Cl)c2)n1)Nc1ccc2ccccc2n1 | 2.3 µM | 7.95 µM | > 30 µM |  |  |  | 0.87 µM |  |  |  |  |  |
| C[C@@H](Cn1ccc(-c2ccc(C#N)c(Cl)c2)n1)Nc1cccc2ccncc12 | 3.09 µM | 4.72 µM | 5.13 µM |  |  |  | 4.02 µM |  |  |  |  |  |
| C[C@@H](Cn1ccc(-c2ccc(C#N)c(Cl)c2)n1)Nc1ncccn1 | 1.18 µM | 12.5 µM | > 30 µM |  |  |  | 0.48 µM |  | > 30 µM |  |  |  |
| CC(O)c1cc(C(=O)N[C@@H](C)Cn2ccc(-c3ccc(C#N)c(Cl)c3)n2)[nH]n1 (stereo not given in full) [DAROLUTAMIDE] |  |  |  |  |  |  |  |  |  |  | 223 µM (≈ 89 µg/mL) | Stable |
| C[C@@H](Cn1ccc(-c2ccc(C#N)c(Cl)c2)n1)Nc1nc(Cl)nc2nc[nH]c12 | 2.66 µM | 4.38 µM | > 30 µM |  |  |  | 2.7 µM |  | 14.5 µM |  |  |  |
| C[C@@H](Cn1ccc(-c2ccc(C#N)c(Cl)c2)n1)Nc1cncnc1 | 2.07 µM | > 30 µM | > 30 µM |  |  |  | > 30 µM |  | > 30 µM |  |  |  |
| C[C@@H](Cn1ccc(-c2cc(F)c(C#N)c(Cl)c2)n1)NC(=O)Nc1cc(C(C)(C)C)[nH]n1 | 1.63 µM |  | > 30 µM |  |  |  | 5.12 µM |  | 15 µM |  |  |  |
